Measured values published in ChEMBL document CHEMBL1143369, “Guanidine and 2-aminoimidazoline aromatic derivatives as alpha2-adrenoceptor ligands: searching for structure-activity relationships” (J Med Chem, 2009).
Activity calls are given as the source filed them. The calls are words filed in the database; no cut-off is given here.

Assays:
[1] = target: T1, Adrenergic receptor alpha-2 (Homo sapiens, UniProt P08913+P18825+P18089); test: Displacement of [3H]RX821002 from alpha2 adrenoceptor in human prefrontal cortex neural membrane after 30 mins by liquid scintillation spectrometry; type: tissue-based
T1 sequence (P08913 whole entry): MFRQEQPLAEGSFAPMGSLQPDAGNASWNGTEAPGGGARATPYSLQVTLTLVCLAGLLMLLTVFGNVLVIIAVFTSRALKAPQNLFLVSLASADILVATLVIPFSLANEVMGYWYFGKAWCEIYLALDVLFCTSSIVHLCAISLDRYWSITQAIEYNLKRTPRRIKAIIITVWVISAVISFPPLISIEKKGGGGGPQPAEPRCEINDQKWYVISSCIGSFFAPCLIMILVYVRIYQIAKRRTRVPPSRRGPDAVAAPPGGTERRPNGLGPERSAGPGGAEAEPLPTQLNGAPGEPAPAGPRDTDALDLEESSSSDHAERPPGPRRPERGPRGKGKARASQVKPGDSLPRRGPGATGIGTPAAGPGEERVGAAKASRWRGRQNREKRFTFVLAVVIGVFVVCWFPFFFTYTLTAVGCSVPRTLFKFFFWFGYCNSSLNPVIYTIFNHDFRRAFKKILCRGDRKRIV
T1 sequence (P18825 whole entry): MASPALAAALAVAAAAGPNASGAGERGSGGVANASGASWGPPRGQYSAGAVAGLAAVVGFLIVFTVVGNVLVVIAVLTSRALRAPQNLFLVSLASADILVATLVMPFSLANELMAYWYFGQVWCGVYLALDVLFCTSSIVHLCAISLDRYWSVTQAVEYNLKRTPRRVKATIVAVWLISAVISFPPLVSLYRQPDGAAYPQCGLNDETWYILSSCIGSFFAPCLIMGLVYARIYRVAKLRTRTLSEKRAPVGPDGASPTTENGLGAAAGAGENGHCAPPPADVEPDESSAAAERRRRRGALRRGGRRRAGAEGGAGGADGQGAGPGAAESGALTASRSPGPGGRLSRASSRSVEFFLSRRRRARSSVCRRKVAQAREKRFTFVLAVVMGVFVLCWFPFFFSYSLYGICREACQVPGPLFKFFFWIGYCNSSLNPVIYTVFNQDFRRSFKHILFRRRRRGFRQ
T1 sequence (P18089 whole entry): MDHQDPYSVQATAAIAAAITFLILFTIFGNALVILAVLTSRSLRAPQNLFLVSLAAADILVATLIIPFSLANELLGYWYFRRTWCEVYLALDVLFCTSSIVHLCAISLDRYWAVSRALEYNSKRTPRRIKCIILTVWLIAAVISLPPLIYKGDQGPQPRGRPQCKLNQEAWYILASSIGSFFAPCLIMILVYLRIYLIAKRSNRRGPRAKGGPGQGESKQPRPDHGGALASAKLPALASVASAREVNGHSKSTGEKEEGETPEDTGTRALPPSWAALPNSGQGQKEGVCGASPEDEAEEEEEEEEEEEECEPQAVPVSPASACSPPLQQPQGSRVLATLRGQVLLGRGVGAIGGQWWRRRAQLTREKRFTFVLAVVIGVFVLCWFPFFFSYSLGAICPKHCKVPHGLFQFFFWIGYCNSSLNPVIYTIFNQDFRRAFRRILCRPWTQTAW

[2] = target: T2, Adrenergic receptor alpha-2 (Homo sapiens) (UniProt P08913+P18825+P18089); test: Antagonist activity at alpha2 adrenoceptor in human prefrontal cortex neural membrane at 10 uM assessed as rightwards shift in UK-14304 EC50 by [35S]GTPgammaS binding assay; type: functional, tissue-based
Summary of the method: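 Human postmortem prefrontal cortex P2 membranes (40 µg protein) incubated 120 min at 30 °C with shaking in 0.5 nM [35S]GTPγS, 1 mM EGTA, 3 mM MgCl2, 100 mM NaCl, GDP, Tris-HCl pH 7.4. Nonspecific binding with 10 µM unlabeled GTPγS.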

Rattus norvegicus [3] = test: Antidepressant activity in Sprague-Dawley rat assessed as increase in extracellular noradrenaline level in prefrontal cortex at 100 uM administered locally by microdialysis measured after every 70 mins by HPLC; type: functional
Summary of the method: (§1)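 Male Sprague-Dawley rats (250-300 g), freely moving, with a PFC probe implanted under chloral hydrate 20-24 h earlier. Perfused with aCSF pH 7.4 at 1 µL/min. Drug dissolved in aCSF and reverse-dialysed for 70 min at each step of 1, 10 and 100 µM. Dialysate sampled every 35 min, NA measured by HPLC with amperometric detection at +650 mV. Values are % of mean of 3 basal samples, ANOVA versus aCSF controls.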

Rattus norvegicus [4] = test: Antidepressant activity in Sprague-Dawley rat assessed as increase in extracellular noradrenaline level in prefrontal cortex at 10 mg/kg, ip […] by HPLC; type: functional; details: route intraperitoneal
[5] = target: T1, Adrenergic receptor alpha-2; test: Agonist activity at alpha2 adrenoceptor in human cortical membrane after 2 hrs by [35S]GTPgammaS binding assay; type: functional, cell membranes
[6] = target: T2, Adrenergic receptor alpha-2 (Homo sapiens); test: Intrinsic activity at alpha2 adrenoceptor in human cortical membrane at 0.0001 to 1000 uM after 2 hrs by [35S]GTPgammaS binding assay relative to UK-14304; type: functional, cell membranes
Summary of the method: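 Human postmortem PFC membranes (40 µg protein) incubated 2 h at 30 °C with 0.5 nM [35S]GTPγS in buffer of EGTA, MgCl2, 100 mM NaCl, GDP and Tris-HCl pH 7.4. Compound tested at 8 concentrations (10^-10 to 10^-3 M). Bound label collected by GF/C filtration.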

Rattus norvegicus [7] = test: Antidepressant activity in Sprague-Dawley rat assessed as increase in extracellular noradrenaline level in prefrontal cortex at 1 to 100 uM administered locally by microdialysis measured after every 70 mins by HPLC; type: functional; summary of the method: as §1
Rattus norvegicus [8] = test: Antidepressant activity in Sprague-Dawley rat assessed as increase in extracellular noradrenaline level in prefrontal cortex at 1 uM administered locally by microdialysis measured after every 70 mins by HPLC; type: functional, organism-based; summary of the method: as §1

| pKi [1] | Activity [2] | SMILES | Emax (Rattus norvegicus [3]) | Activity (Rattus norvegicus [4]) | EC50 [5] | Emax [6] | Emax (Rattus norvegicus [7]) | Activity (Rattus norvegicus [8]) |
| --- | --- | --- | --- | --- | --- | --- | --- | --- |
| 6.58 | Active | CCNc1ccc(NC(=N)N)cc1 | 304% | 161% |  |  |  |  |
| 7.12 |  | CCN(C)c1ccc(NC(=N)N)cc1 |  |  | 16.2 µM | 92% |  |  |
| 9.04 |  | COC1(C2=NCCN2)COc2ccccc2O1 (centres undefined) |  |  |  |  | 290% | Active |
|  |  | CCC(CC)c1ccc(NC(=N)N)cc1 |  |  | 38.7 µM | 89% |  |  |
| 6.95 |  | CNc1ccc(NC(=N)N)cc1 |  |  | 82.3 µM | 87% |  |  |

| SMILES | pKi [1] | Activity [2] | Emax (Rattus norvegicus [3]) | Activity (Rattus norvegicus [4]) | EC50 [5] | Emax [6] | Emax (Rattus norvegicus [7]) | Activity (Rattus norvegicus [8]) |
| --- | --- | --- | --- | --- | --- | --- | --- | --- |
| CCN(C)c1ccc(NC2=NCCN2)cc1 | 7.38 |  |  |  | 1.9 µM | 103% |  |  |
| CNc1ccc(NC2=NCCN2)cc1 | 7.27 |  |  |  | 61.4 µM | 98% |  |  |
| CCNc1ccc(NC2=NCCN2)cc1 | 6.75 |  |  |  | 59.3 µM | 95% |  |  |
